Bioassay records from PubChem.
A selection: hits, their analogues and other compounds. The true share with any hit is near 2.5%.
E-sel inducer: E-selectin induction in HUVECs, primary screen, imaging, HUVEC, immunofluorescence imaging, single point; activation, % at 7.58 µM; AID 686992, 2013; normalized: neutral wells 0, TNF-alpha wells 100; 260,000 compounds, 0.37% hits; P16581;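 active = mean E-selectin-positive cell signal at least 10% of the positive control, reached in at least 60% of replicates, without over 20% cell loss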
Target sequence (P16581 whole entry, looked up): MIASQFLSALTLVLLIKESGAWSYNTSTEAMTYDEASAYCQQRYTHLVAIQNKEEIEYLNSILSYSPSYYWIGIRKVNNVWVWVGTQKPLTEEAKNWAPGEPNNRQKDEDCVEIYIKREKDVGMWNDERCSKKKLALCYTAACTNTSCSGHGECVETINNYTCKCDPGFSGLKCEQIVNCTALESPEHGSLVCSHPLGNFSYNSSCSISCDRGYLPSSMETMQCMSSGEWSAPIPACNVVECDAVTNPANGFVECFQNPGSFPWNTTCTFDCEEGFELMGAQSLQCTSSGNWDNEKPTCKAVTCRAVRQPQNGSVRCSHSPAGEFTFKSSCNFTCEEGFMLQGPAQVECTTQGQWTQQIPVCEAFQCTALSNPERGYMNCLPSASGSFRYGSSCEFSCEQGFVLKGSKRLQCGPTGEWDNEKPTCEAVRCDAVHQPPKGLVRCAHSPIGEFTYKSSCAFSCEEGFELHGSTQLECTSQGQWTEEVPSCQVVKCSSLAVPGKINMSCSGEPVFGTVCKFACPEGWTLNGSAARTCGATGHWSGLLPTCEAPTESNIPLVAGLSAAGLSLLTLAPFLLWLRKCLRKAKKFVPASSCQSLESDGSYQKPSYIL
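Assay system: HUVEC, human umbilical vein endothelial cells / Amount: 3,000 HUVEC/well / Controls: TNF-alpha positive control, DMSO neutral control / Compound dosing: single concentration / Medium: EGM-2 over gelatin coat / Evaluation: percent E-selectin-positive cells / Signal: immunofluorescence imaging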
SIRT5 inh: SIRT5 desuccinylase inhibitors, primary screen, biochemical, fluorescence imaging, single point, set 5; NAD-dependent protein deacylase sirtuin-5, mitochondrial (Homo sapiens), Q9NXA8; Purified SirT5, succinyl-peptide AMC, trypsin-coupled fluorescence; inhibition, % at 15 µM; 330,000 compounds, 1.1% hits; AID 652115, 2013; in the data active = inhibition above about 15%
FGF22 binding: binders of human FGF22 protein, primary screen, FGF22 synaptogenesis inhibitor project, biophysical, thermal shift, single point. recombinant FGF22 thermal shift, SYPRO orange fluorescence; percent of sucrose octasulfate shift, DMSO zero. activity (Tm shift, normalised), % at 9.99 µM. 340,000 compounds, 1.5% hits;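 active = mean Tm shift, scaled 0 neutral to 100 positive control, at about 1.3% or above, every replicate too, limit read from the data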
miR122 inh: miR-122 Renilla sensor signal increase in Huh7, primary screen, miR-122 inhibitor project, cell-based, single point, plate reader; activation (reporter increase), % at 12.5 µM; 340,000 compounds, 0.3% hits; Huh7 miR-122 Renilla luciferase sensor, 48 h; neutral wells = 0, positive control = 100;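 active = mean replicate activation score at least 90 and every replicate individually at or above 90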;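 note: higher luciferase means less miR-122 activity so hits act as miR-122 inhibitors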
S100A4 inh HTS: inhibitors of S100A4-myosin IIA peptide binding, primary screen, biochemical, fluorescence polarization, TAMRA-MyoIIA peptide; Protein S100-A4 (Homo sapiens), P26447; inhibition, % at 10.7 µM; 360,000 compounds, 0.14% hits;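 active = mean inhibition of at least 70% across replicates, with every replicate also reaching that level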
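Material: S100A4 monomer (human). Medium: Calcium-containing HEPES buffer, pH 7.2. Probe or stimulus: labelled myosin peptide probe, 5 nM. Compound dosing: one concentration per compound. Timing: polarization read 5 min after assay mix addition, stable 5–60 min. Benchmarks: DMSO as neutral control, TFP as positive control.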
An asterisk follows results filed as active; · = no result shown; [ ] = another dose, or the depositor's remark.

SMILES	E-sel inducer	SIRT5 inh	FGF22 binding	miR122 inh	S100A4 inh HTS
CCOC(=O)CN1C(=O)S/C(=C\c2ccc(-c3cccc(C(=O)O)c3C)o2)C1=O	0	4	0	-9	0
COCC#Cc1cnc2c(c1)C(=O)N([C@H](C)CO)C[C@@H](C)[C@H](CN(C)S(=O)(=O)c1ccccc1)O2	3	-2	0	-7[16.7 µM]	7
Cc1nc(S/C(=C/c2ccc(-c3cc(Cl)ccc3C)o2)C(=O)O)n[nH]1	9	-6	0	·	-8
CCOC(=O)C1(C)CCCN(C(=O)c2ccccc2)C1 (stereo not given)	0	6	0	1	-4
CC(C)NC(=O)N[C@H]1CC[C@H](CCNC(=O)C2CCOCC2)O[C@H]1CO	0	-2	0	-9[16.7 µM]	10
COc1ccc(NC(=O)C2CCC2)cc1S(=O)(=O)Nc1cc(C)ccc1Br	·	·	0	170*	-10
Cc1ccc(S(=O)(=O)N(C)C[C@H]2OCCCC[C@@H](C)Oc3ccc(NS(=O)(=O)c4ccccc4)cc3C(=O)N([C@@H](C)CO)C[C@@H]2C)cc1	6	19*	1	47[16.7 µM]	-6
O=C(Nc1ccccc1)c1cc2n(n1)C(C(F)(F)F)CC(C1CC1)N2 (stereo not given)	·	3	43*	·	-2
Cc1ccccc1-c1cnc2c(c1)C(=O)N([C@H](C)CO)C[C@H](C)[C@H](CN(C)Cc1ccccc1F)O2	0	0	-1	-10[16.7 µM]	9
Cc1ccccc1C(=O)NNC(=S)NC(=O)c1cccnc1	·	3	43*	0	4
COC(=O)C1=C/c2ccccc2C(C2CC2)N(Cc2ccc(OC)cc2)/C=C\1C(=O)OC (stereo not given)	·	0	0	·	0
COc1ccc(NC(=O)Nc2ccc3c(c2)C(=O)N([C@@H](C)CO)C[C@H](C)[C@@H](CN(C)S(C)(=O)=O)O3)cc1	0	-1	0	-12[16.7 µM]	17
COc1ccc(OCC(=O)Nc2ccc(NC(=O)c3cccs3)cc2)cc1	0	102*	0	·	-2
CN(C)c1ccc(C(=O)c2ccccc2C(=O)O)cc1[N+](=O)[O-]	·	28*	0	·	15
C/C(=N\Nc1ccc(S(=O)(=O)Nc2ccc(Cl)cc2)cc1[N+](=O)[O-])c1ccc(N2CCOCC2)cc1	-1	·	·	170*	·
CO[C@@H]1CN(C)C(=O)c2cc(NC(=O)c3ccc(F)cc3)ccc2OC[C@@H](C)N(C(C)=O)C[C@@H]1C	1	-2	0	-1[16.7 µM]	4
COc1ccc(NS(=O)(=O)c2cc(C)ccc2C)cc1	·	·	·	539*	·
COc1cccc(S(=O)(=O)N[C@@H]2C=C[C@@H](CC(=O)NCc3ccccc3)O[C@H]2CO)c1	0	0	0	·	2
COc1ccc(C(NC(=O)C2CCN(CCCc3ccccc3)CC2)c2ccccn2)cc1 (stereo not given)	·	·	·	5	·
COc1ccc(Cl)cc1S(=O)(=O)N1CCN=C1C	1	-1	0	32	-2
CCc1nc(N2[C@H](C#N)[C@H](c3ccccc3-c3ccccc3F)[C@@H]2CO)sc1C	0	1	·	·	13
CO[C@H]1CN(C)C(=O)c2ccc(NC(=O)C3CCCCC3)cc2OC[C@@H](C)N(Cc2nccs2)C[C@@H]1C	0	5	-1	44[16.7 µM]	130*
O=C(N/N=C/c1cccs1)c1cc(-c2cccc3ccccc23)n[nH]1	0	-3	44*	·	-1
COC(=O)C1=C(C(=O)OC)C(c2ccccc2O)c2sc(=O)[nH]c2S1 (stereo not given)	·	16*	0	·	-4
COCc1cc(C)nc(OCC(=O)N/N=C/c2ccc(O)cc2O)c1C#N	·	1	44*	·	-1
SMILES	E-sel inducer	SIRT5 inh	FGF22 binding	miR122 inh	S100A4 inh HTS
Cn1c(SCc2ccc(C#N)cc2)nnc1-c1ccccc1	·	21*	·	·	-2
COc1ccc2c3c([nH]c2c1)[C@@H](CO)N(Cc1cccc(Cl)c1)CC31CCN(C(C)=O)CC1	0	·	0	·	·
c1cncc(-c2ccc(C3[C@H]4CNC[C@@H]3N4CC3CCCCC3)cc2)c1 (stereo not given in full)	0	-1	·	·	21
C[C@H](NC(=O)c1ccccc1Cl)C(=O)NCCc1ccc(S(N)(=O)=O)cc1	0	-6	0	-2	-3
O=C(Nc1nc2ccc(Cl)cc2s1)c1ccco1	·	·	·	116*	·
CC(=O)c1cccc(NS(=O)(=O)c2csc(C(N)=O)c2)c1	-2	1	0	61	-2
CN(C1CCCC1)C1CCN(C(=O)CNC(=O)/C=C/c2cccc(C(F)(F)F)c2)CC1	39*	-2	0	10	2
COc1ccc(S(=O)(=O)Nc2ccc3c(c2)C(=O)N([C@H](C)CO)C[C@H](C)[C@@H](CN(C)Cc2ccc(C(F)(F)F)cc2)OCCCC[C@@H](C)O3)cc1	0	2	0	-3[16.7 µM]	22
Cc1cc(N2CCN(C)CC2)nc2ccc(NC(=S)N3CCCCC3)cc12	4	-1	0	7	-5
C[C@@H]1CN([C@@H](C)CO)C(=O)c2cc(NS(=O)(=O)c3ccc(F)cc3)ccc2O[C@@H](C)CCCCO[C@@H]1CN(C)S(=O)(=O)c1cccs1	·	3	0	6[16.7 µM]	-9
CCOC(=O)Nc1c(Cl)[nH]c(=O)n(C)c1=O	0	-2	0	-3	-5
S=C(NCCc1ccccc1)Nc1ccc(Cl)cc1	-1	-2	1.5*	·	-1
COC(=O)c1ccc(OCC(O)CN2C(=O)c3ccccc3S2(=O)=O)cc1 (stereo not given)	·	-4	43*	-3	-2
C[C@@H]1CN([C@@H](C)CO)C(=O)c2cc(C#CC3CC3)cnc2O[C@H]1CN(C)C(=O)CC1CC1	0	-9	0	-4[16.7 µM]	-18
O=S1(=O)c2ccc(Br)cc2N2CCC[C@@H]2CN1Cc1ccc(Cl)cc1	0	-6	0	7	-6
COc1ccc(C(=O)NCC(=O)N/N=C/c2c(C)[nH]c3ccccc23)cc1	·	-2	0	-9	9
